Results on 19 compounds are retold here after ChEMBL document CHEMBL2034950, “Sphingolipid analogues inhibit development of malaria parasites” (ACS Med Chem Lett, 2012).

Data set [1] in a line: Cytotoxicity against human HFF1 cells at 50 uM after 72 hrs by SRB assay. The data set is classed as cell-based. Conditions: hff-1, 72 h. In outline:
(§1)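 Human foreskin fibroblasts (HFF-1) were seeded at 20,000 cells per plate, incubated with compound at 10 or 50 μM for 72 h, and read by sulforhodamine B assay.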
In general terms: The SRB assay estimates cell density from bound dye.

Data set [2] can be described thus: Cytotoxicity against human HFF1 cells at 10 uM after 72 hrs by SRB assay. The data set is classed as cell-based. Conditions: hff-1, 72 h. The essentials:
as §1

Data set [3] has as its system Plasmodium knowlesi. The experiment in a line: Antimalarial activity against Plasmodium knowlesi infected in rhesus monkey RBC assessed as [3H]-hypoxanthine incorporation after 12 hrs by scintillation counting. It counts as functional, organism-based. The essentials: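 Dose-response assay of in vitro parasite growth and replication in red blood cells, read as [³H]-hypoxanthine uptake. IC50 values were derived, with the error given as standard deviation.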

Data set [4] has as its system Plasmodium falciparum. Briefly: Antimalarial activity against chloroquine-sensitive Plasmodium falciparum D6 infected in O-positive human RBC assessed as [3H]-hypoxanthine incorporation after 48 hrs by scintillation counting. The data set is classed as functional, organism-based. The essentials:
(§2)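 Growth inhibition in vitro by [3H]-hypoxanthine uptake in parasitized RBCs; dose-response runs to derive IC50.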

In data set [5] the test system is Plasmodium falciparum. Briefly: Antimalarial activity against chloroquine-resistant Plasmodium falciparum W2 infected in O-positive human RBC assessed as [3H]-hypoxanthine incorporation after 48 hrs by scintillation counting. The data set is classed as functional, organism-based. The essentials: as §2
Data set [6] deals with Plasmodium falciparum. The experiment in a line: Antimalarial activity against chloroquine-sensitive Plasmodium falciparum D6 infected in O-positive human RBC assessed as [3H]-hypoxanthine incorporation after 48 hrs by scintillation counting in presence of BSA. It counts as functional, organism-based.
For data set [7], the system named is Plasmodium falciparum. The experiment in a line: Antimalarial activity against chloroquine-resistant Plasmodium falciparum W2 infected in O-positive human RBC assessed as [3H]-hypoxanthine incorporation after 48 hrs by scintillation counting in presence of BSA. It counts as functional, organism-based.
Data set [8] can be described thus: Apparent volume of distribution during terminal phase in mouse RBC at 30 mg/kg, po QD. It counts as ADME, organism-based, Erythrocyte. Also noted: dose 30 mg/kg, route oral. Conditions: red blood cells (RBC), read-out: Vz/F. The essentials:
(§3)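 Mice were dosed orally once daily at 30 mg/kg for five days. Drug levels were followed over time in plasma and in red blood cells on day 1 and on day 5 of dosing.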

A short description of data set [9]: Half life in mouse plasma at 30 mg/kg, po QD. The data set is classed as ADME, organism-based. Also noted: dose 30 mg/kg, route oral. The essentials:
as §3

Data set [10] in a line: AUC (0 to infinity) in mouse RBC at 30 mg/kg, po QD. Conditions: red blood cells (RBC). Also on record: time infinity, dose 30 mg/kg, route oral. It counts as ADME, organism-based, Erythrocyte. The essentials:
as §3

A short description of data set [11]: Ratio of drug uptake in mouse RBC to mouse plasma at 30 mg/kg, po QD. It counts as ADME, organism-based. Also noted: dose 30 mg/kg, route oral. Conditions: red blood cells (RBC) / plasma. The essentials:
as §3

A short description of data set [12]: Half life in mouse RBC at 30 mg/kg, po QD. The data set is classed as ADME, organism-based, Erythrocyte. Also noted: dose 30 mg/kg, route oral. Conditions: red blood cells (RBC). The essentials:
as §3

The test system of data set [13] is Plasma. The experiment in a line: Apparent volume of distribution during terminal phase in mouse plasma at 30 mg/kg, po QD. It counts as ADME, organism-based. Also noted: dose 30 mg/kg, route oral. Conditions: in vivo. The essentials: as §3
Data set [14] in a line: Cmax in mouse RBC at 30 mg/kg, po QD. The data set is classed as ADME, organism-based, Erythrocyte. Also on record: dose 30 mg/kg, route oral. Conditions: red blood cells (RBC). In outline:
as §3

A short description of data set [15]: Cmax in mouse plasma at 30 mg/kg, po QD. It counts as ADME, organism-based. Also noted: dose 30 mg/kg, route oral. In outline: as §3
The nature of data set [16]: AUC (0 to infinity) in mouse plasma at 30 mg/kg, po QD. The data set is classed as ADME, organism-based. Also on record: time infinity, dose 30 mg/kg, route oral. In outline: as §3
Data set [17] can be described thus: Tmax in mouse plasma at 30 mg/kg, po QD. It counts as ADME, organism-based. Also on record: dose 30 mg/kg, route oral. The essentials: as §3
Data set [18] deals with Plasmodium falciparum. The experiment in a line: Antimalarial activity against chloroquine-resistant Plasmodium falciparum W2 infected in O-positive human RBC assessed as parasitemia at 546.94 ng/mL after 48 hrs by Giemsa staining-based microscopic analysis. The data set is classed as functional.
The subject of data set [19] is Plasmodium falciparum. The experiment in a line: Antimalarial activity against chloroquine-resistant Plasmodium falciparum W2 infected in O-positive human RBC assessed as trophozoite-stage parasites at 546.94 ng/mL after 48 hrs by Giemsa staining-based microscopic analysis (reference value: 4.2%). It counts as functional.
The subject of data set [20] is Plasmodium falciparum. The experiment in a line: Antimalarial activity against chloroquine-resistant Plasmodium falciparum W2 infected in O-positive human RBC assessed as aberrant form of trophozoite-stage parasites at 546.94 ng/mL after 28 to 48 hrs by Giemsa staining-based microscopic analysis. It counts as functional, organism-based.
Data set [21] relates to Plasmodium falciparum. Briefly: Antimalarial activity against chloroquine-resistant Plasmodium falciparum W2 infected in O-positive human RBC assessed as schizont-stage parasites at 546.94 ng/mL after 48 hrs by Giemsa staining-based microscopic analysis (reference value: 8.05%). It counts as functional.
The test system of data set [22] is Plasmodium falciparum. Briefly: Antimalarial activity against chloroquine-resistant Plasmodium falciparum W2 infected in O-positive human RBC assessed as aberrant form of ring-stage parasites at 546.94 ng/mL after 28 to 48 hrs by Giemsa staining-based microscopic analysis. The data set is classed as functional, organism-based.
For data set [23], the system named is Plasmodium falciparum. Briefly: Antimalarial activity against chloroquine-resistant Plasmodium falciparum W2 infected in O-positive human RBC assessed as ring-stage parasites at 546.94 ng/mL after 48 hrs by Giemsa staining-based microscopic analysis (reference value: 87.9%). It counts as functional.

As a reminder, the IC50 is the concentration needed to halve the response being measured. The term half-life denotes the time needed for the level to fall by half in the phase considered. For orientation: AUC(0-inf) means the area under the concentration-time curve extrapolated to infinity. As a reminder, the Kp is tissue or fluid exposure divided by exposure in the circulation. In general, Cmax refers to the highest concentration seen after dosing. What is called Tmax is the time from dosing to the highest level.

Activity calls are given as the source filed them.

Regarding `CCCCCCCCCCCCC[C@H](O)C[C@H](O)[C@@H]1CCCN1`, the Activity result is on record as “Toxic” in data set [1] and “Non-toxic” in data set [2]. For the same compound, the figures for the IC50 in data set [3], in data set [4] and in data set [5] were 6.3 µM, 9.7 µM and 4.4 µM, respectively.
Consider `CCCCCCCCCCCCC[C@H](O)C[C@H](O)[C@H](C)NC(C)=O`, for which the Activity entry is reported as “Toxic” in data set [1] and “Non-toxic” in [2]. The result in data set [3] was inactive. Further, the IC50 was found to be 11.1 µM in data set [4] and 13.1 µM in [5].
`CCCCCCCCCCCCC[C@H](O)C[C@@H](O)[C@H](C)NC`: the values for the Activity result in data set [1] and in data set [2] were “Toxic” and “Non-toxic”, respectively. Further, the IC50 in [4] worked out at 14.6 µM; in data set [5], 8.1 µM.
For the compound `CCCCCCCCCCCCC[C@H](O)C[C@H](O)[C@H](C)N` [ENIGMOL], the IC50 in data set [6] turned out to be 5.3 µM; in [7], 9.2 µM; in [3], 10.5 µM; in data set [4] it was 12.6 µM; in data set [5] it was 7.4 µM. For the same compound, the Vd/F in data set [8] is 25 L/kg. For the same compound, the results for the half-life in data set [9] and in data set [12] were 10.7 h and 8.9 h, respectively. Also, the AUC(0-inf) came out at 50.7 µM·h in data set [10] and 14.4 µM·h in data set [16]. Besides, the Kp in data set [11] was found to be 3. The Activity entry is listed as “Toxic” in data set [1] and “Non-toxic” in [2]. Besides, the Vz/F in data set [13] worked out at 4.4 L/kg. Moreover, the Cmax amounted to 3300 nM in [14] and 1100 nM in data set [15]. In addition, in data set [17], the Tmax amounted to 2 h.
Consider `CCCCCCCCCCCCC[C@H](O)C[C@H](O)C1(N)CC1` (racemic), for which the IC50 in [6] is 5.5 µM; in data set [7], 9.9 µM.
For `CCCCCCCCCCCCC[C@H](O)C[C@H](O)[C@H](C)N(C)C`, the Activity result is recorded as “Toxic” in data set [1] and “Non-toxic” in data set [2]. Further, the IC50 in [3] amounted to 6.8 µM; in data set [4], 7 µM; in [5], 4.4 µM.
In the case of `CCCCCCCCCCCCCC(O)CC(=O)C(C)(C)N` (racemic), the IC50 in [6] turned out to be 2.5 µM; in data set [7], 2.6 µM.
On the same counts, the results for `CCCCCCCCCCCCCC(O)C/C(=N\O)C(C)(C)N` (racemic) are 7.44 µM and 10 µM.
As to `CCCCCCCCCCCCC[C@H](O)C[C@H](O)[C@H](C)NC`, the IC50 in data set [6] was found to be 1.7 µM; in [7] it was 0.9 µM; in [3] it was 1.7 µM; in data set [4] it was 4.7 µM; in data set [5], 1.6 µM. In addition, the Activity in data set [18] is 1.3%; in [19], 39.2%; in [21] it was 18.9%; in [1], “Toxic”; in [23] it was 41.9%; in data set [2] it was “Non-toxic”. Also, the result in [20] and in data set [22] was Active.
With `O[C@@H](c1cc(C(F)(F)F)nc2c(C(F)(F)F)cccc12)[C@H]1CCCCN1` (relative stereo) [(S,R)-MEFLOQUINE], the figures for the IC50 in data set [7] and in [3] were 0.0004 µM and 0.04 µM, respectively.
Take `CCCCCCCCCCCCC[C@H](O)C[C@H](O)C(C)(C)NC` (racemic): the IC50 in data set [6] came out at 0.7 µM; in [7], 0.25 µM.
On the same counts, the results for `CCCCCCCCCCCCC[C@@H](O)C[C@H](O)C(C)(C)N` (racemic) are 4.1 µM and 7.4 µM.
Take `CCCCCCCC(F)(F)CCCCC[C@H](O)C[C@H](O)[C@H](C)NC`: the results for the Activity result in data set [1] and in data set [2] were “Toxic” and “Non-toxic”, respectively. In addition, the values for the half-maximal inhibitory concentration (IC50) in [4] and in data set [5] were 7.3 µM and 2.4 µM, respectively.
In the case of `CCCCCCCCCCCCC[C@@H](O)C[C@H](O)[C@H](C)N`, the Activity result in data set [1] is “Toxic”; in data set [2], “Non-toxic”. For the same compound, the IC50 in data set [3] stood at 17.6 µM; in [4] it was 12.7 µM; in [5] it was 8.2 µM.
`CCCCCCCCCCCCC[C@@H](O)C[C@H](O)C1(N)CC1` (racemic): the IC50 worked out at 11.2 µM in [6] and 7.2 µM in [7].
With `CCCCCCCCCCCCCCCC(=O)N[C@@H](C)[C@@H](O)C[C@@H](O)CCCCCCCCCCCCC`, the Activity entry in data set [1] is “Toxic”; in [2] it was “Non-toxic”. For the same compound, the outcome in [3], in [4] and in data set [5] was inactive.
`CCCCCCCCCCCCC[C@H](O)C[C@H](O)C(C)(C)N` (racemic): the figures for the IC50 in data set [6] and in data set [7] were 5.2 µM and 4.7 µM, respectively.
Regarding `CCCCCCCCCCCCC[C@H](O)C[C@@H](O)[C@H](C)N`, the figures for the Activity entry in [1] and in [2] were “Toxic” and “Non-toxic”, respectively. The results for the IC50 in data set [3], in data set [4] and in data set [5] were 20.3 µM, 17.8 µM and 9.2 µM, respectively.
As for `CCCCCCCC(F)(F)CCCCC[C@H](O)C[C@H](O)[C@H](C)N`, the Activity result in data set [1] was “Toxic”; in [2] it was “Non-toxic”. Also, the IC50 in data set [4] was found to be 12.7 µM; in data set [5], 5.6 µM.
